core dimer inh = HCV core protein dimerization inhibition | TR-FRET GST/Flag-core106 dimerization, 1536-well | inhibition, % at 5 µM | actives 0.33% (n = 300,000) | AID 1899;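 active means inhibition above the mean of all tested compounds plus 3 SD, set per screening campaign, cut at about 45% in these data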
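System – GST-tagged and Flag-tagged HCV core protein residues 1-106 · Repeats – one well for each compound · Technique – TR-FRET 671 and 617 nm emission · Doses – one concentration, 5 µM, in 0.5% DMSO · Times – 4 h, 22.5 °C incubation · Also added – Eu donor and XL665 acceptor anti-tag antibodies · Measure – percent inhibition of core106 dimerization signal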
TAAR1 agonist = agonists of human TAAR1. Q96RJ0. CHO RD-HGA16 TAAR1, Fluo-8 calcium fluorescence; vehicle wells 0%, saturating PEA agonist 100%. activation, % at 3 µM. actives 0.99% (n = 360,000);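 active means activation above the mean activation of all test compounds in the run plus 3 SD, cut at about 38% in these data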
Target sequence (Q96RJ0 whole entry, looked up): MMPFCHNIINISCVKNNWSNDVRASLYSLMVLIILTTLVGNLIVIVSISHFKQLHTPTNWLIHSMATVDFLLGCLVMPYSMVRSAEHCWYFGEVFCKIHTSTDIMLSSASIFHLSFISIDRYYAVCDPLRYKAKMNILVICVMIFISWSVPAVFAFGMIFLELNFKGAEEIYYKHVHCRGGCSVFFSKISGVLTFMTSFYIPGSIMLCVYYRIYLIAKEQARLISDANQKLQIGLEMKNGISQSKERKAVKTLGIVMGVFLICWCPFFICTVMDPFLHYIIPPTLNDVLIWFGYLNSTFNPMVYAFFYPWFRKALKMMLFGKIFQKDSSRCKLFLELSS
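Repeats: no replicates (n 1) | Material: CHO-derived RD-HGA16 cells with stable Gα16 and human TAAR1 | Technique: Kinetic Fluo-8 calcium fluorescence | Schedule: 17-24 h seeding, 75 min 37 °C dye, 30 min RT | Evaluation: % activation from peak over basal fluorescence ratio, DMSO-to-PEA scaled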
HCV NS3 hel inh = blocks Hepatitis C virus NS3 helicase unwinding; inhibition, % at 10.9 µM; actives 0.56% (n = 290,000); NS3 helicase DNA unwinding, Cy5 molecular beacon fluorescence;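 active means inhibition above the mean of all tested compounds plus 3 SD, set per campaign, cut at about 35% in these data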;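 further: 0% = DMSO wells and 100% = thioflavine S control wells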
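Material: hepatitis C virus NS3 helicase domain fragment enzyme; measured by: Cy5 fluorescence, 0 and 60 min reads; control set: DMSO and thioflavine S; incubation: 60 min unwinding reaction at 25 °C after ATP addition; read-out basis: % inhibition from 60/0 min fluorescence ratio, DMSO 0%, thioflavine S 100%; repeats: singlicate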
TAAR1 antag = antagonists of human TAAR1; inhibition, % at 3 µM; actives 1.5% (n = 360,000); Q96RJ0; AID 624466; CHO RD-HGA16 TAAR1, Fluo-8 calcium fluorescence, antagonist;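 active means inhibition above a per-plate cutoff, the mean inhibition of test compounds on that plate plus 3 SD, cut at about 49% in these data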;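 further: 0% = DMSO plus EC80 beta-PEA response and 100% = DMSO alone without agonist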
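Assay system: RD-HGA16 CHO cells with stable hTAAR1 and Gα16 / Reagent: EC80 β-phenethylamine stimulus / Doses: 3 µM, single point / Timing: dye loading 75 min at 37 °C, then 30 min room temperature / Measured by: Fluo-8 intracellular calcium dye fluorescence, real-time kinetic reads / Controls: vehicle wells and EC80 agonist wells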
rCAG binder = r(CAG) repeat RNA binding | TO-PRO-1 dye displacement fluorescence | inhibition, % at 3 µM | actives 1.3% (n = 370,000) | AID 651821;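 active means inhibition above the plate cutoff, the mean of all test compounds on that plate plus 3 SD, cut at about 35% in these data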;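 further: 0% = DMSO alone and 100% = 100 µM mitoxantrone as full dye displacement; higher means more dye released from RNA so lower well fluorescence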
An asterisk follows results filed as active; i = inactive; / = not tested or not shown. A selection: hits, their analogues and other compounds. The true share with any hit is near 3.7%.

SMILES | core dimer inh | TAAR1 agonist | HCV NS3 hel inh | TAAR1 antag | rCAG binder
C[C@H]1CN([C@@H](C)CO)C(=O)c2cccc(NC(=O)Nc3ccc(C(F)(F)F)cc3)c2O[C@@H]1CN(C)C(=O)Nc1ccc(F)cc1 | / | 23.3 | / | 56.0* | 15.0
COc1ccc(C(=O)CSc2nnc(CN3CCCCC3)n2-c2ccc(Cl)cc2)cc1OC | 8.9 | 43.7* | -6.3 | 6.7 | 3.2
N#CCc1ccc(OCCCN2CCC(C(O)(c3ccccc3)c3ccccc3)CC2)cc1 | / | 24.3 | / | 9.4 | -1.7
CCCC(=O)Nc1ccc(C(=O)Nc2cc(C(F)(F)F)ccc2Cl)cc1 | -3.2 | 42.1* | 2.5 | 19.1 | 3.6
CCSc1nnc(NC(=O)C2Cc3ccccc3CN2C(=O)c2ccco2)s1 (stereo not drawn) | 85.3* | 8.6 | 10.7 | -10.0 | 11.8
CCOC(=O)/C(=C/C=C1\Sc2cc(OCC)c(OCC)cc2N1CC)C(C)=O | -20.3 | 158.2* | 4.1 | 73.0* | -82.1
C=CCN(CC#Cc1ccccc1)Cc1ccc(OC)cc1OC | / | / | / | / | 0.9
Cn1c(=O)c(=O)n(C)c2cc(S(=O)(=O)N3CCN(Cc4ccc5c(c4)OCO5)CC3)ccc21 | / | / | / | / | 8.8
O=C(NN1C(=O)C2CC=C(Cl)CC2C1=O)c1ccncc1 (stereo not drawn) | 48.1* | -0.3 | 8.3 | 8.3 | 4.1
Cc1ccc(S(=O)(=O)N2CC(CBr)=CCC2c2ccccc2)cc1 (stereo not drawn) | / | 1.2 | / | -20.6 | 4.0
O=C(COc1ccccc1)Nc1ccc(CSc2ccccc2)cc1 | 6.5 | 7.3 | -2.0 | 50.8* | 1.8
O=C(/C=C/c1ccc(Br)cc1)NC(=O)c1ccccc1O | 14.1 | 8.6 | 7.5 | -8.2 | 27.4
CCn1c(SCc2ccccc2Cl)nnc1-c1ccccc1OC | / | / | / | / | -0.4
COCC#Cc1ccc(CC[C@H]2O[C@H]3CC[C@@H](CO)O[C@H]3C[C@H]2n2cc(C(C)(C)O)nn2)cc1 | / | / | / | / | 5.4
CCOC(=O)c1c(-c2ccco2)csc1NC(=O)CSc1nnc(N)s1 | 48.4* | 20.3 | 31.6 | -8.8 | 20.8
O=C(NCCc1ccccn1)C(F)(F)C(F)(F)C(F)(F)C(F)(F)C(F)(F)C(F)(F)C(F)(F)C(F)F | -3.0 | 41.3* | 22.1 | -0.9 | -2.1
COCCCNC(=O)CSc1nnc(-c2cccnc2)n1C1CCCCC1 | / | / | / | / | -0.7
Cc1ccc(CN2C(C(=O)NC3CCCC3)CSCCS2(=O)=O)cc1 (stereo not drawn) | / | / | / | / | 1.0
N#Cc1c(NC(=O)c2ccc(Cn3cc(Br)cn3)o2)sc2c1CCCCC2 | 13.7 | 7.4 | -3.6 | 13.5 | 15.0
CCOc1ccc(-n2c(SCC(=O)Nc3cccc4ccccc34)nnc2-c2ccco2)cc1 | / | / | / | / | 6.4
CC(C)(C)c1ccc(-c2nnc3n2N=C(c2ccc4ccccc4c2)CS3)cc1 | / | / | / | / | 6.7
Cc1cccc(C(=O)Nc2sc(-c3ccccc3)cc2C(=O)O)c1 | 13.6 | -5.4 | 7.1 | 2.0 | 93.8*
CS(=O)(=O)c1ccc(-c2sc3ccccc3c2C#CCCO)cc1 | / | 15.5 | / | 54.4* | 5.1
CCC(=O)N1Cc2cc(C(=O)Nc3nccs3)nc(-c3cccc(-c4ccccc4OC)c3)c2[C@H]1CCO | / | 14.2 | / | 56.8* | 7.1
CCCCS(=O)(=O)N1C2=NC3=C(C(=O)N(CCOC)C3=O)C3N(C)c4ccccc4[C@]23C[C@H]1CO (stereo partly drawn) | / | / | / | / | 5.4
SMILES | core dimer inh | TAAR1 agonist | HCV NS3 hel inh | TAAR1 antag | rCAG binder
CC1(C)SC(=S)N(/N=C/c2ccccc2)C1N(O)C(=O)Nc1ccc([N+](=O)[O-])cc1 (stereo not drawn) | 5.0 | 44.2* | 1.9 | -6.5 | 11.2
O=S1(=O)C=CCN1Cc1cn(Cc2ccc(Cl)cc2)nn1 | / | / | / | / | 0.5
Cc1ccc(NC(=O)c2cc(-c3cccs3)nc3ccccc23)nc1 | 8.4 | 9.9 | -11.3 | 53.0* | 1.6
CCCCOCCCNC(=O)C[C@H]1C[C@@]2(C(=O)OC)C(=C[C@H](C(C)C)O[C@@H]2C2CC2)N(Cc2ccc3c(c2)OCO3)C1=O | / | / | / | / | -1.0
O=C(c1cccc(F)c1)N(Cc1ccccn1)CC1CCCO1 (stereo not drawn) | / | / | / | / | 0.2
COc1ccc(N2CCN(c3ncnc4c3cnn4-c3ccc(C)cc3C)CC2)cc1 | -2.4 | 0.6 | -3.5 | 18.2 | -1.2
COc1ccc2c(c1)CN1C(=O)N(Cc3ccccc3)S(=O)(=O)CC21 (stereo not drawn) | / | / | / | / | 2.7
COc1ccccc1CN1CC(C(=O)NCCN(C)CCc2ccccc2)CCC1=O (stereo not drawn) | 3.3 | 38.8* | -25.3 | -23.6 | -7.2
